Calls of active or inactive are those of the source. The rule behind the calls is not given here.
How the values were obtained:
Mus musculus [1] = test: Antitussive activity in ammonia liquor-induced mouse assessed as number of cough times at 10 mg/kg, po daily for 3 consecutive days administered before ammonia liquor induction measured for 3 mins; type: functional
Summary of the method: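 Mice were dosed for three days, with vehicle 0.5% sodium carboxymethyl cellulose at 0.2 mL/mouse; codeine 10 mg/kg served as positive control. On day 3, 2 h post-dose, each mouse was placed in a glass chamber and exposed for 5 s to 28% NH4OH aerosol nebulised by compressed air at about 400 mmHg. Coughs were counted over 3 min from spray onset; n = 10, mean ± SD.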

A549 [2] = test: Antitumor activity against human A549 cells at 1 uM by MTT assay; type: functional, cell-based
Summary of the method: (§1)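 MTT growth-inhibition assay on human A549, BGC-823, SMMC-7721 and HL-60 cancer cells. Each compound was tested at 1×10^-7, 1×10^-6 and 1×10^-5 mol/L. Percent inhibition was calculated relative to untreated cells.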

SMMC-7721 [3] = test: Antitumor activity against human SMMC7721 cells at 1 uM by MTT assay; type: functional, cell-based; summary of the method: as §1
A549 [4] = test: Antitumor activity against human A549 cells at 0.1 uM by MTT assay; type: functional, cell-based; summary of the method: as §1
SMMC-7721 [5] = test: Antitumor activity against human SMMC7721 cells at 0.1 uM by MTT assay; type: functional, cell-based; summary of the method: as §1
BGC-823 [6] = test: Antitumor activity against human BGC-823 cells at 0.1 uM by MTT assay; type: functional, cell-based; summary of the method: as §1
BGC-823 [7] = test: Antitumor activity against human BGC-823 cells at 1 uM by MTT assay; type: functional, cell-based; summary of the method: as §1
HL-60 [8] = test: Antitumor activity against human HL-60 cells at 1 uM by MTT assay; type: functional, cell-based; summary of the method: as §1
Mus musculus [9] = test: Antitussive activity in ammonia liquor-induced mouse assessed as number of cough times at 5 mg/kg, po daily for 3 consecutive days administered before ammonia liquor induction measured for 3 mins; type: functional
Summary of the method: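 Mice were dosed in 0.5% sodium carboxymethyl cellulose vehicle (0.2 mL/mouse). On day 3, 2 h after dosing, they were placed in a glass chamber and exposed for 5 s to 28% NH₄OH aerosol, nebulized with compressed air at about 400 mmHg. Coughs were counted over 3 min from spray start. Codeine 10 mg/kg was the positive control and vehicle the negative control. n = 10, mean ± SD.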

HL-60 [10] = test: Antitumor activity against human HL-60 cells at 0.1 uM by MTT assay; type: functional, cell-based; summary of the method: as §1
HL-60 [11] = test: Antitumor activity against human HL-60 cells at 10 uM by MTT assay; type: functional
Summary of the method: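 HL-60 cells were tested by MTT assay at 1×10^-7, 1×10^-6 and 1×10^-5 mol/L of each compound. Percent growth inhibition was calculated relative to untreated cells.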

Compound | Activity (Mus musculus [1]) | Activity (A549 [2]) | Activity (SMMC-7721 [3]) | Activity (A549 [4]) | Activity (SMMC-7721 [5]) | Activity (BGC-823 [6]) | Activity (BGC-823 [7]) | Activity (HL-60 [8]) | Activity (Mus musculus [9]) | Activity (HL-60 [10]) | Activity (HL-60 [11]) [%]
COc1ccc2c3c1O[C@H]1[C@@H](O)C=C[C@H]4[C@@H](C2)N(C)CC[C@@]341 [CODEINE] | 5 |  |  |  |  |  |  |  |  |  | 
C[C@H]1CC[C@H]([C@@H](C)[C@H]2CC[C@H]3[C@@H]4CC(=O)[C@H]5C[C@@H](O[C@@H]6O[C@H](CO)[C@@H](O)[C@H](O)[C@H]6O)CC[C@]5(C)[C@H]4CC[C@]23C)N(C)C1 [PUQIETINONOSIDE] | 13 | inactive | inactive | inactive | inactive | inactive | inactive | inactive | 17 | inactive | 
CC1=C2C[C@H]3[C@@H](C[C@@H](O)[C@H]4C[C@@H](O)CC[C@@]43C)[C@@H]2CC[C@@H]1[C@@H](C)[C@@H]1[C@H](O)C[C@@H](C)CN1C (relative stereo) [PUQIENINE A] | 14 | inactive | inactive | inactive | inactive | inactive | inactive | inactive | 18 | inactive | 
CC1=C2C[C@H]3[C@@H](CC(=O)[C@H]4C[C@@H](O)CC[C@@]43C)[C@@H]2CC[C@@H]1[C@@H](C)[C@@H]1[C@H](O)C[C@@H](C)CN1C (relative stereo) [PUQIENINE B] | 10 | inactive | inactive | inactive | inactive | inactive | inactive | inactive | 12 | inactive | 
C[C@H]1CC[C@H]([C@@H](C)[C@H]2CC[C@H]3[C@@H]4CC(=O)[C@H]5C[C@@H](O)CC[C@]5(C)[C@H]4CC[C@]23C)NC1 | 18 | inactive | inactive | inactive | inactive | inactive | inactive | inactive | 23 | inactive | 51
C[C@@H]1CC[C@@H]([C@@H](C)[C@@H]2CC[C@H]3[C@@H]4CC(=O)[C@H]5C[C@@H](O)CC[C@]5(C)[C@H]4CC[C@]23C)N(C)C1 [PUQIETINONE] | 11 |  |  |  |  |  |  |  | 17 |  | 
